The values below come from ChEMBL document CHEMBL3856271, “Bis-Michael Acceptors as Novel Probes to Study the Keap1/Nrf2/ARE Pathway” (J Med Chem, 2016).

Holding throughout (type): cell-based
For data set [1], the target named is T1, Keap1/Nrf2 (Homo sapiens) (UniProt Q16236+Q14145). The experiment in a line: Inhibition of Keap1-Nrf2 interaction in HEK293T cells assessed as induction of ARE-luciferase gene expression at 20 uM after 24 hrs relative to control. The settings on record: HEK-293T. In a few lines: (§1)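 HEK 293T cells (1 × 105) plated the day before transfection, transiently transfected with 0.1 μg ARE-luc (Nrf2 response element) plasmid by FuGENE6; next day treated with compounds (range 0–100 μM) or sulforaphane 10 μM as positive control for 24 h. Lysates read for luciferase activity; expressed as fold-induction. Cells grown in complete DMEM with 10% FBS, 37 °C, 5% CO2.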
T1 sequence (Q14145 whole entry, looked up): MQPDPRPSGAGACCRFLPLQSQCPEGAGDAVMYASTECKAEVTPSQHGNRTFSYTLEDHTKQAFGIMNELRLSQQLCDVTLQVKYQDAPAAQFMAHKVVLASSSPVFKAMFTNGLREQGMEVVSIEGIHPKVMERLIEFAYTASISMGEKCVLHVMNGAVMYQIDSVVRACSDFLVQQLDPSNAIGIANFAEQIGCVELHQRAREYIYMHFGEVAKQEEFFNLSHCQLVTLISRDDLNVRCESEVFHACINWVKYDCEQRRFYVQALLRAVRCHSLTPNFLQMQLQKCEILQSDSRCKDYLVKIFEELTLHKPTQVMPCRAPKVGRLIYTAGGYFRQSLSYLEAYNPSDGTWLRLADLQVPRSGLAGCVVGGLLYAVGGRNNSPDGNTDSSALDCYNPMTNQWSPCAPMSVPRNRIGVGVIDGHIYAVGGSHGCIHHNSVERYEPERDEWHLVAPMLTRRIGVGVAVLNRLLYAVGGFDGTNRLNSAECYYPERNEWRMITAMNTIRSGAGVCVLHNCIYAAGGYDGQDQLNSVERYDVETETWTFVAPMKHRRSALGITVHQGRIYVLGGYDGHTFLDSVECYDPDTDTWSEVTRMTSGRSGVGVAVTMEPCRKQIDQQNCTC
T1 sequence (Q16236 whole entry, looked up): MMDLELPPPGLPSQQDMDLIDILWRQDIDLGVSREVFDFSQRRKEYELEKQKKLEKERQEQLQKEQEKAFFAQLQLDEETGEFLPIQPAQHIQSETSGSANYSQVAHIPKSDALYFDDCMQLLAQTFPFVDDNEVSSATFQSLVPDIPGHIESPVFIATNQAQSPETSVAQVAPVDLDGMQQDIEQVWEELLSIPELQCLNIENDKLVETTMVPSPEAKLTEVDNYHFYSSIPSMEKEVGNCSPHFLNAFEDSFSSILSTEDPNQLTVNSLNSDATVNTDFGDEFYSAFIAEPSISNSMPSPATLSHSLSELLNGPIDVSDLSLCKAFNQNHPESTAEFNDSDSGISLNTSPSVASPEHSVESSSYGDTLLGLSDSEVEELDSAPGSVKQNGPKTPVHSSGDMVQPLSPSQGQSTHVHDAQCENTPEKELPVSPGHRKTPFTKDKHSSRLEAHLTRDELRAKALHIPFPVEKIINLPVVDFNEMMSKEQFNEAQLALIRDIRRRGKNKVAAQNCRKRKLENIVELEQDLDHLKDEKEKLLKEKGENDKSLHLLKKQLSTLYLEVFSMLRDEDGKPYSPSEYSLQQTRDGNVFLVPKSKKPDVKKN

The target in data set [2] is T1, Keap1/Nrf2 (Homo sapiens). The experiment in a line: Inhibition of Keap1-Nrf2 interaction in HEK293T cells assessed as induction of ARE-luciferase gene expression at 1 uM after 24 hrs relative to control. The settings on record: HEK-293T. In short, it runs like this:
as §1

The target of data set [3] is T1, Keap1/Nrf2 (Homo sapiens). The experiment in a line: Inhibition of Keap1-Nrf2 interaction in HEK293T cells assessed as induction of ARE-luciferase gene expression at 100 uM after 24 hrs relative to control. The settings on record: HEK-293T. In a few lines:
as §1

Data set [4] in a line: Toxicity in HEK293T cells assessed as mortality at 100 uM after 24 hrs LDH assay relative to control. The note with it: human, hek-293t. In a few lines: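 HEK 293T cells cultured in complete DMEM (10% FBS, antibiotics, sodium pyruvate, nonessential amino acids, 2 mM L-glutamine) at 37 °C, 5% CO2. Treated with increasing concentrations of Keap1 ligands for 24 h. Supernatants collected, cells lysed in 1% Triton, and LDH activity measured with buffer containing L(+)-lactic acid and NAD. Mortality reported when over 5%.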

In general, mortality refers to the percentage killed. As to `CC1(C)C=C(C(=O)OC(C)(C)C)C(=O)CC1`, the values for the fold change (FC) in data set [1], in data set [2] and in data set [3] were 3.89, 1.05 and 106, respectively. Also, the mortality in data set [4] is listed as 16%.
Turning to `COC(=O)C1=CC2(CC(CC3CC4(C=C(C(=O)OC)C3=O)OCCO4)C1=O)OCCO2` (stereo not drawn), the fold change (FC) turned out to be 2.76 in data set [1], 0.94 in data set [2] and 15.9 in data set [3]. For the same compound, the mortality in data set [4] was 12%.
As to `CC1(C)C=C(Cl)C(=O)CC1`, the fold change (FC) in data set [1] is 4.42; in data set [2] it was 1.33; in data set [3] it was 43.4.
As to `C=CCC1CC(C)(C)C=C(C(=O)OC)C1=O` (stereo not drawn), the fold change (FC) in data set [1] worked out at 2.05; in data set [2] it was 1.34; in data set [3], 25.3. For the same compound, in data set [4], the Activity result is recorded as “Non-Toxic”.
Turning to `CCCCCCC1CC2(C=C(C(=O)OC)C1=O)OCCO2` (stereo not drawn), the fold change (FC) in data set [1] turned out to be 2.19; in data set [2], 1.4; in data set [3] it was 20.2. For the same compound, in data set [4], the Activity result was “Non-Toxic”.
On the same counts, the results for `COC(=O)C1=CC(C)(C)CC(C)C1=O` (stereo not drawn) are 2.75, 1.17, 4.6 and “Non-Toxic”.
For the compound `COC(=O)C1=CC(C)(C)CC(CCCC2CC(C)(C)C=C(C(=O)OC)C2=O)C1=O` (stereo not drawn), the results for the fold change (FC) in data set [1] and in data set [2] were 248 and 4.71, respectively.
For the compound `CC1(C)C=C(C(=O)O)C(=O)CC1`, the figures for the fold change (FC) in data set [1], in data set [2] and in data set [3] were 3.11, 2 and 29.6, respectively.
On the same counts, the results for `CC1(C)C=C(COC(=O)C2CC(C)(C)CCC2=O)C(=O)CC1` (stereo not drawn) are 3.79, 2.98 and 4.02.
As to `CC1(C)C=C(I)C(=O)CC1`, the fold change (FC) in data set [1] stood at 1.16; in data set [2] it was 1.22; in data set [3], 17.4.
With `COC(=O)C1=CC(C)(C)CCC1=O`, the fold change (FC) was found to be 6.46 in data set [1], 1.36 in data set [2] and 50.6 in data set [3]. Moreover, the Activity result in data set [4] is “Non-Toxic”.
Take `COC(=O)C1=CC(C)(C)CC(C/C=C/CC2CC(C)(C)C=C(C(=O)OC)C2=O)C1=O` (stereo not drawn): in data set [2], the fold change (FC) stood at 15.2.
Consider `COC(=O)C1=CC(C)(C)CC(CC2CC(C)(C)C=C(C(=O)OC)C2=O)C1=O` (stereo not drawn), for which the fold change (FC) in data set [1] was 3.6; in data set [2] it was 4.49; in data set [3], 101. Besides, the mortality in data set [4] is 24%.
In the case of `COC(=O)C1(C)CC(C)(C)C=CC1=O` (stereo not drawn), the fold change (FC) in data set [1] stood at 2.43; in data set [2], 1.47; in data set [3], 4.56.
Taken in the same sequence, the figures for `CC1(C)C=C(CO)C(=O)CC1` were 0.77, 0.72 and 1.46.
Turning to `COC(=O)C1=CC(C)(C)CC(CC#CCC2CC(C)(C)C=C(C(=O)OC)C2=O)C1=O` (stereo not drawn), the fold change (FC) in data set [2] was 52.5.
As to `CC1(C)C=C(COC(=O)C2=CC(C)(C)CCC2=O)C(=O)CC1`, the fold change (FC) in data set [1] amounted to 3.78; in data set [2] it was 2.02; in data set [3], 121. Also, the mortality in data set [4] came to 15%.
Consider `COC(=O)C1=CC(C)(C)CCC1O` (stereo not drawn), for which the fold change (FC) in data set [1] amounted to 1.85; in data set [2], 1; in data set [3], 1.29.
On to `CCCCCCC1CC(C)(C)C=C(C(=O)OC)C1=O` (stereo not drawn), for which the fold change (FC) came out at 2 in data set [1], 1.15 in data set [2] and 64.7 in data set [3]. Also, the Activity entry in data set [4] is reported as “Non-Toxic”.
Turning to `COC(=O)C1=CC(C)(C)CC(CC(=O)OC(C)(C)C)C1=O` (stereo not drawn), the values for the fold change (FC) in data set [1], in data set [2] and in data set [3] were 2, 0.65 and 1.75, respectively.
For `COC(=O)CCC1CC(C)(C)C=C(C(=O)OC)C1=O` (stereo not drawn), the fold change (FC) in data set [1] is 1.24; in data set [2] it was 0.68; in data set [3], 5.96.
Turning to `COC(=O)C1=CC(C)(C)CC(CC(F)(F)F)C1=O` (stereo not drawn), the fold change (FC) in data set [1] was found to be 1.54; in data set [2] it was 0.54; in data set [3] it was 17.9. In addition, the mortality in data set [4] is 11%.
Regarding `COC(=O)C1=CC(C)(C)CC(CC(C)=O)C1=O` (stereo not drawn), the fold change (FC) was 2.2 in data set [1], 0.49 in data set [2] and 8.71 in data set [3].
In the case of `C#CCC1CC(C)(C)C=C(C(=O)OC)C1=O` (stereo not drawn), the results for the fold change (FC) in data set [1], in data set [2] and in data set [3] were 1.48, 1.14 and 34.2, respectively. In addition, the mortality in data set [4] worked out at 7%.
On the same counts, the results for `COC(=O)C1=CC2(CC(CCCC3CC4(C=C(C(=O)OC)C3=O)OCCO4)C1=O)OCCO2` (stereo not drawn) are 1.05, 1, 30.9 and 9%.
For `COC(=O)C1=CC(C)(C)C=CC1=O`, the fold change (FC) stood at 3.39 in data set [1], 1.35 in data set [2] and 10.3 in data set [3].
As for `C=CCOC(=O)C1=CC(C)(C)CCC1=O`, the fold change (FC) came to 4.36 in data set [1], 1.39 in data set [2] and 94.8 in data set [3]. For the same compound, the mortality in data set [4] stood at 17%.
Regarding `COC(=O)C1=CC2(CC(C)C1=O)OCCO2` (stereo not drawn), the fold change (FC) turned out to be 2.49 in data set [1] and 0.98 in data set [2]. For the same compound, in data set [4], the Activity result is listed as “Non-Toxic”.
With `COC(=O)C1=CC(C)(C)CC(Cc2ccccc2)C1=O` (stereo not drawn), the fold change (FC) in data set [1] is 0.92; in data set [2], 0.95; in data set [3], 48.5. Also, in data set [4], the Activity entry is recorded as “Non-Toxic”.
Turning to `COC(=O)C1=CC(C)(C)CC(CCCCC2CC(C)(C)C=C(C(=O)OC)C2=O)C1=O` (stereo not drawn), in data set [2], the fold change (FC) is 8.23.
For `COC(=O)C1CC(C)(C)C=CC1=O` (stereo not drawn), the figures for the fold change (FC) in data set [1], in data set [2] and in data set [3] were 3.2, 1.05 and 41.9, respectively.
Taken in the same sequence, the figures for `COC(=O)C1=CC(C)(C)CC(CC#N)C1=O` (stereo not drawn) were 2.22, 1.03 and 17.1.
